Data set [1] is described as follows: Cytotoxicity against african green monkey Vero cells after 72 hrs by MTT assay. The data set is classed as cell-based. The settings on record: chlorocebus sabaeus. The procedure, abridged:
(§1)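 Vero or transformed THP-1 cells incubated with compound (0.3–300 μM) 72 h at 37 °C, 5% CO2; untreated controls. MTT read-out, formazan OD at 580 nm; % cytotoxicity = 100 × (OD control − OD treated)/OD control. CC50/CC90 by sigmoidal regression; triplicates, repeated twice. DMSO stocks 100× concentrated, diluted in medium.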
(In general: Tetrazolium assays rely on reduction of a dye to a coloured formazan, in cell work by metabolically active cells.)

The test system of data set [2] is Trypanosoma cruzi. Briefly: Antitrypanosomal activity against Trypanosoma cruzi 320I01 epimastigotes after 72 hrs by haemocytometry. The data set is classed as functional, organism-based. To be noted: 320I01, 72 h. The procedure, abridged:
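Late-phase T. cruzi epimastigotes cultured in LIT medium with hiFCS at 28 °C; threefold serial dilutions (0.3–100 μM) for 72 h at 28 °C, untreated controls. Parasites counted in a haemocytometer; IC50/IC90 by sigmoidal regression; each concentration in triplicate, two experiments.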

A short description of data set [3]: Selectivity index, CC50 for african green monkey Vero cells to IC50 for Trypanosoma cruzi 320I01 epimastigote. The data set is classed as functional. The procedure, abridged: (§2)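 Selectivity index computed as CC50 in Vero cells divided by IC50 against the T. cruzi stage named in the line.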
Data set [4] deals with Trypanosoma cruzi. Briefly: Antitrypanosomal activity against Trypanosoma cruzi 320I01 amastigotes infected in african green monkey Vero cells after 5 days by Giemsa staining. The settings on record: 320I01, Vero, 120 h. The data set is classed as functional, organism-based. The essentials:
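Vero cells (RPMI, 5% hiSBF, 37 °C, 5% CO2) infected 24 h with tissue-derived T. cruzi trypomastigotes at parasite:cell 10:1. Compound dilutions (top 100 μM) applied 5 days at 37 °C, 5% CO2, medium changed once at day 3. Infected cells scored per 300 cells on methanol-fixed Giemsa preparations; IC50/IC90 by sigmoidal regression; triplicates, two experiments.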

A short description of data set [5]: Selectivity index, CC50 for african green monkey Vero cells to IC50 for Trypanosoma cruzi 320I01 amastigotes. The data set is classed as functional. The essentials:
as §2

Data set [6] concerns Leishmania chagasi. Briefly: Antileishmanial activity against Leishmania chagasi MHOM/BR/74/PP75 promastigotes after 72 hrs by haemocytometry. The settings on record: MHOM/BR/74/PP75, 72 h. The data set is classed as functional, organism-based. The procedure, abridged:
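Late-phase L. chagasi promastigotes, grown at 28 °C in RPMI 1640 with hemin, HEPES and 10% hiSBF, exposed to threefold serial dilutions (0.3–100 μM) for 72 h at 28 °C; untreated controls. Growth inhibition from haemocytometer counts; IC50/IC90 by sigmoidal regression; triplicates, repeated twice.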

A short description of data set [7]: Cytotoxicity against human THP1 cells after 72 hrs by MTT assay. The data set is classed as cell-based. The settings on record: THP-1 cells. The essentials:
as §1

Data set [8] is described as follows: Selectivity index, CC50 for human THP1 cells to IC50 for Leishmania chagasi MHOM/BR/74/PP75 promastigotes. The data set is classed as functional, THP-1. The essentials: (§3)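 Selectivity index computed as CC50 in THP-1 cells divided by IC50 against the L. chagasi stage named in the line.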
Data set [9] has as its system Leishmania chagasi. As to the kind of experiment: Antileishmanial activity against Leishmania chagasi MHOM/BR/74/PP75 amastigotes infected in human THP1 cells after 5 days by Giemsa staining. The data set is classed as functional, organism-based. The settings on record: MHOM/BR/74/PP75, THP-1, 120 h. The essentials:
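THP-1 cells (RPMI, 5% hiSBF, 37 °C, 5% CO2) transformed, then infected 24 h with late-phase L. chagasi promastigotes at parasite:cell 10:1. Treated with compound dilutions (top 100 μM) 5 days at 37 °C, 5% CO2, medium changed once after 3 days. Infected cells counted per 300 cells on methanol-fixed Giemsa slides; IC50/IC90 by sigmoidal regression; triplicates, repeated twice.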

Data set [10] in a line: Selectivity index, CC50 for human THP1 cells to IC50 for Leishmania chagasi MHOM/BR/74/PP75 amastigotes. The data set is classed as functional, THP-1. The procedure, abridged:
as §3

SMILES strings stand for the structures. pIC50: −log10 of the molar value.

By CC50 is commonly meant the concentration at which the toxic effect on the cells reaches its halfway point. In general, pIC50 refers to −log10 of the IC50, conventionally taken in molar units. What is called IC90 is the point of the concentration-response curve where the effect stands at 90%. Take `O[C@@H]1Cc2ccccc2N[C@H](c2cccc(Cl)c2)C1` (relative stereo): the CC50 at 72 h in data set [1] worked out at 295 µM; in [7], 167 µM. The CC90 at 72 h in data set [1] and in data set [7] was greater than 300 µM in each case. The pIC50 in data set [2] was 4.71; in [4], less than 4.00; in data set [6], 4.38; in data set [9], less than 4.00. Besides, the concentration for an effect of 90% (IC90) in [2] is greater than 100 µM; in data set [4] it was greater than 100 µM; in data set [6] it was 47 µM; in data set [9], greater than 100 µM. Moreover, the “Selectivity Index” value in data set [3] was 15.05; in [5] it was greater than 3; in data set [8], 4.04; in [10] it was greater than 1.
For `Cc1cccc([C@@H]2C[C@H](O)Cc3ccccc3N2)c1` (relative stereo), the results for the half-maximal cytotoxic concentration (CC50) at 72 h in data set [1] and in [7] were greater than 300 µM and 176 µM, respectively. In addition, the CC90 at 72 h in data set [1] and in data set [7] was greater than 300 µM in each case. The pIC50 was 4.81 in [2], 4.01 in data set [4], less than 4.00 in [6] and less than 4.00 in [9]. For the same compound, the concentration for an effect of 90% (IC90) was 54.9 µM in data set [2], greater than 100 µM in data set [4], greater than 100 µM in data set [6] and greater than 100 µM in data set [9]. Also, the “Selectivity Index” value in data set [3] was greater than 19; in data set [5] it was greater than 3; in data set [8], greater than 1; in [10], greater than 1.
Turning to `Cc1ccc([C@@H]2C[C@H](O)Cc3cc(C)ccc3N2)cc1` (relative stereo), the CC50 at 72 h is greater than 300 µM in [1] and 172 µM in data set [7]. Moreover, the CC90 at 72 h in data set [1] and in data set [7] was greater than 300 µM each time. Moreover, the negative logarithm of the IC50 (pIC50) in data set [2] is 5.21; in data set [4], 4.30; in [6], less than 4.00; in data set [9], less than 4.00. Moreover, the IC90 in data set [2] was 35.3 µM; in data set [4] it was greater than 100 µM; in [6], greater than 100 µM; in data set [9], greater than 100 µM. The “Selectivity Index” value in [3] was greater than 49; in data set [5] it was greater than 6; in data set [8] it was greater than 1; in data set [10] it was greater than 1.
As for `O[C@@H]1Cc2cc(Cl)ccc2N[C@H](c2ccc(Cl)cc2)C1` (relative stereo), the figures for the CC50 at 72 h in [1] and in data set [7] were 76.6 µM and 49.2 µM, respectively. Further, the CC90 at 72 h in data set [1] and in data set [7] was greater than 300 µM each time. Further, the pIC50 in data set [2] is 4.78; in [4], less than 4.00; in [6] it was 4.85; in [9] it was less than 4.00. Further, the 90% effect concentration (IC90) was 29.7 µM in data set [2], greater than 100 µM in [4], 41 µM in [6] and greater than 100 µM in data set [9]. Also, the “Selectivity Index” value is given as 4.65 in data set [3], greater than 0.8 in data set [5], 3.49 in data set [8] and greater than 0.49 in data set [10].
`Cc1ccc2c(c1)C[C@@H](O)C[C@@H](c1ccccc1Cl)N2` (relative stereo): the 50% cytotoxic concentration (CC50) at 72 h in data set [1] was determined as 82.4 µM; in data set [7], 85.2 µM. Further, the CC90 at 72 h in data set [1] and in [7] was greater than 300 µM each time. In addition, the pIC50 is 4.65 in data set [2], 4.34 in data set [4], 4.38 in [6] and less than 4.00 in data set [9]. Also, the IC90 in [2] was 67.2 µM; in data set [4], 73.6 µM; in data set [6] it was 49.4 µM; in [9] it was greater than 100 µM. Also, the “Selectivity Index” value in data set [3] was 3.67; in data set [5], 1.8; in [8] it was 2.06; in data set [10] it was greater than 0.85.
Take `O[C@@H]1Cc2cc(Cl)ccc2N[C@H](c2ccccc2Cl)C1` (relative stereo): the 50% cytotoxic concentration (CC50) at 72 h in data set [1] came out at 106 µM; in [7], 75.5 µM. The CC90 at 72 h in data set [1] and in [7] was greater than 300 µM throughout. In addition, the pIC50 in [2] was 4.81; in data set [4] it was less than 4.00; in data set [6], 4.30; in data set [9] it was less than 4.00. Moreover, the IC90 was 35.7 µM in data set [2], greater than 36.1 µM in data set [4], greater than 100 µM in data set [6] and greater than 100 µM in data set [9]. The “Selectivity Index” value in data set [3] is reported as 6.91; in data set [5], greater than 1; in data set [8], 1.5; in data set [10] it was greater than 0.75.
Take `O[C@@H]1Cc2cc(Cl)ccc2N[C@H](c2ccccc2F)C1` (relative stereo): the 50% cytotoxic concentration (CC50) at 72 h was 182 µM in data set [1] and 110 µM in [7]. Further, the CC90 at 72 h in data set [1] is greater than 300 µM; in data set [7], 273 µM. Further, the pIC50 in [2] is 4.76; in data set [4], less than 4.42; in data set [6] it was 4.26; in [9], less than 4.00. Further, the 90% effect concentration (IC90) was 79.9 µM in [2], greater than 38.1 µM in data set [4], greater than 100 µM in data set [6] and greater than 100 µM in [9]. Also, the “Selectivity Index” value was 10.53 in data set [3], greater than 4 in [5], 2.02 in data set [8] and greater than 1 in data set [10].
For `O[C@@H]1Cc2cc(Cl)ccc2N[C@H](c2ccc(Br)cc2)C1` (relative stereo), the half-maximal cytotoxic concentration (CC50) at 72 h in [1] came out at 57.7 µM; in [7], 153 µM. The CC90 at 72 h in [1] came out at 164 µM; in [7], 280 µM. The negative-log IC50 (pIC50) was 4.57 in data set [2], less than 4.02 in data set [4], 5.02 in [6] and less than 4.02 in data set [9]. For the same compound, the IC90 was 54.4 µM in data set [2], greater than 94.9 µM in [4], 11.7 µM in data set [6] and greater than 94.9 µM in data set [9]. For the same compound, the “Selectivity Index” value is 2.12 in [3], greater than 0.6 in data set [5], 16.05 in data set [8] and greater than 1.61 in data set [10].
Consider `O[C@@H]1Cc2cc(F)ccc2N[C@H](c2ccc(Cl)cc2)C1` (relative stereo), for which the 50% cytotoxic concentration (CC50) at 72 h in data set [1] is 194 µM; in data set [7], 100 µM. In addition, the CC90 at 72 h in [1] and in data set [7] was greater than 300 µM throughout. Further, the negative logarithm of the IC50 (pIC50) in [2] is 4.34; in data set [4], less than 4.00; in [6], 4.77; in data set [9] it was less than 4.00. The concentration for an effect of 90% (IC90) is greater than 100 µM in [2], greater than 100 µM in data set [4], 77.7 µM in data set [6] and greater than 100 µM in [9]. Further, the “Selectivity Index” value was 4.21 in data set [3], greater than 1.9 in data set [5], 5.86 in data set [8] and greater than 1 in [10].
For `O[C@@H]1Cc2ccccc2N[C@H](c2ccccc2Cl)C1` (relative stereo), the CC50 at 72 h in data set [1] and in [7] was greater than 300 µM each time. Moreover, the CC90 at 72 h in data set [1] and in data set [7] was greater than 300 µM in each case. For the same compound, the pIC50 was 4.30 in data set [2], less than 4.00 in data set [4], 4.07 in data set [6] and less than 4.00 in data set [9]. Besides, the concentration for an effect of 90% (IC90) in data set [2], in [4], in data set [6] and in data set [9] was greater than 100 µM throughout. Moreover, the “Selectivity Index” value was greater than 6 in data set [3], greater than 3 in data set [5], greater than 3 in data set [8] and greater than 3 in data set [10].
For `O[C@@H]1Cc2ccccc2N[C@H](c2ccccc2F)C1` (relative stereo), the CC50 at 72 h in data set [1] and in [7] was greater than 300 µM throughout. In addition, the CC90 at 72 h in [1] and in [7] was greater than 300 µM in each case. Also, the pIC50 was 4.20 in data set [2], less than 4.00 in [4], less than 4.00 in [6] and less than 4.00 in [9]. In addition, the IC90 in data set [2], in [4], in data set [6] and in [9] was greater than 100 µM throughout. Besides, the “Selectivity Index” value in data set [3] is listed as greater than 4; in data set [5] it was greater than 3; in data set [8] it was greater than 3; in data set [10], greater than 3.

The values above are taken from ChEMBL document CHEMBL1177650, “Synthesis, structural elucidation and in vitro antiparasitic activity against Trypanosoma cruzi and Leishmania chagasi parasites of novel tetrahydro-1-benzazepine derivatives” (Bioorg Med Chem, 2010).
